In ChEMBL document CHEMBL3526119, “Effect of the CYP2C8 genotype on the pharmacokinetics and pharmacodynamics of repaglinide” (Drug Metab Dispos, 2011):

Legend:
Type in all cases: ADME, organism-based
Homo sapiens [1] = assay: Maximal change in insulin concentration in healthy white human plasma with CYP2C8*1/*1 genotype at 2 mg, po up to 6 hrs; settings: in vivo
Summary of the method: (§1)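 Plasma insulin was sampled up to 6 h after a single oral 2 mg dose, with subjects fasting. It was measured by solid-phase enzyme-labelled chemiluminescent immunometric assay, calibration range 2–300 mU/l. Maximal change is the largest change from the baseline concentration within 6 h.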

[2] = AUC (0 to infinity) in healthy white human with SLCO1B1 521TT/CYP2C8*1/*3 combined genotype at 2 mg, po; set-up: dose 2 mg, route oral, time infinity; settings: plasma
Summary of the method: (§2)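 Healthy Caucasians genotyped for CYP2C8*3 and SLCO1B1 521T>C were given a single oral 2 mg dose of repaglinide, and alcohol, caffeine and grapefruit were withheld. Plasma was sampled before dosing and at 15 times from 0.25 to 24 h. Drug was measured by LC-MS/MS against diclofenac internal standard, linear 0.098–79.139 µg/L. Noncompartmental analysis: Cmax taken as observed; AUC by linear/log-linear trapezoidal rule extrapolated to infinity.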

[3] = Terminal half life in healthy white human with CYP2C8*1/*1 genotype at 2 mg, po; settings: in vivo, read-out: beta t1/2 (converted)
Summary of the method: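 Single oral 2 mg dose; plasma sampled pre-dose and from 0:15 to 24 h post-dose (15 samples). Repaglinide measured by LC-MS/MS with diclofenac internal standard; calibration 0.098–79.139 µg/L. Noncompartmental analysis; AUC by linear/log-linear trapezoidal rule extrapolated to infinity. Reported as mean with 95% CI for all subjects and for each CYP2C8*3 genotype group.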

[4] = Cmax in healthy white human with SLCO1B1 521TC/CYP2C8*3/*3 combined genotype at 2 mg, po; set-up: dose 2 mg, route oral; settings: in vivo; summary of the method: as §2
[5] = AUC (0 to infinity) in healthy white human with SLCO1B1 521CC/CYP2C8*1/*3 combined genotype at 2 mg, po; set-up: dose 2 mg, time infinity, route oral; settings: plasma; summary of the method: as §2
[6] = AUC (0 to infinity) in healthy white human with SLCO1B1 521CC/CYP2C8*3/*3 combined genotype at 2 mg, po; set-up: dose 2 mg, route oral, time infinity; settings: plasma; summary of the method: as §2
Homo sapiens [7] = assay: Mean change in blood glucose concentration in healthy white human plasma SLCO1B1 521TC/CYP2C8*3/*3 combined genotype at 2 mg, po; settings: in vivo
Summary of the method: (§3)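 Single 2 mg oral dose in healthy Caucasian volunteers genotyped for CYP2C8*3, with SLCO1B1 521T>C also typed. […] Mean change is the average difference between values up to 6 h post-dose and baseline. Fasting lasted to 6 h. Mean with 95% CI or SD by genotype group.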

Homo sapiens [8] = species on record: Homo sapiens; assay: Maximal change in blood glucose concentration in healthy human plasma with SLCO1B1 521TT genotype at 0.5 mg
Homo sapiens [9] = assay: Mean change in insulin concentration in healthy white human plasma with CYP2C8*3/*3 genotype at 2 mg, po up to 6 hrs; settings: in vivo
Summary of the method: (§4)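 Healthy Caucasians got a single 2 mg oral dose and were genotyped for CYP2C8*3 and SLCO1B1 521T>C. Plasma insulin was sampled from pre-dose to 6 h and measured by solid-phase enzyme-labelled chemiluminescent immunometric assay (calibration 2–300 mU/l). Mean change is the average of post-dose values minus baseline up to 6 h, summarised per genotype group.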

[10] = AUC (0 to infinity) in healthy white human at 2 mg, po; set-up: dose 2 mg, time infinity, route oral; settings: plasma; summary of the method: as §2
[11] = Cmax in healthy white human with SLCO1B1 521TT/CYP2C8*3/*3 combined genotype at 2 mg, po; set-up: dose 2 mg, route oral; settings: in vivo; summary of the method: as §2
[12] = AUC (0 to infinity) in healthy white human with CYP2C8*1/*3 genotype at 2 mg, po; set-up: dose 2 mg, time infinity, route oral; settings: plasma; summary of the method: as §2
[13] = Cmax in healthy white human with CYP2C8*1/*1 genotype at 2 mg, po; set-up: dose 2 mg, route oral; settings: in vivo; summary of the method: as §2
Homo sapiens [14] = assay: Maximal change in blood glucose concentration in healthy white human plasma at 2 mg, po up to 6 hrs; settings: in vivo
Summary of the method: (§5)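 Venous blood glucose was read at each blood sampling time after a single oral 2 mg dose, with fasting up to 6 h. […] Maximal change is the largest change from baseline. Mean change is the average difference between values up to 6 h post-dose and baseline.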

Homo sapiens [15] = assay: Mean change in insulin concentration in healthy white human plasma at 2 mg, po up to 6 hrs; settings: in vivo; summary of the method: as §4
Homo sapiens [16] = assay: Mean change in insulin concentration in healthy white human plasma with SLCO1B1 521CC/CYP2C8*3/*3 combined genotype at 2 mg, po; settings: in vivo; summary of the method: as §4
Homo sapiens [17] = assay: Mean change in insulin concentration in healthy white human plasma with SLCO1B1 521TT/CYP2C8*1/*3 combined genotype at 2 mg, po; settings: in vivo; summary of the method: as §4
Homo sapiens [18] = assay: Mean change in blood glucose concentration in healthy white human plasma SLCO1B1 521TT/CYP2C8*1/*3 combined genotype at 2 mg, po; settings: in vivo; summary of the method: as §3
Homo sapiens [19] = assay: Mean change in insulin concentration in healthy white human plasma with SLCO1B1 521TT/CYP2C8*3/*3 combined genotype at 2 mg, po; settings: in vivo; summary of the method: as §4
Homo sapiens [20] = assay: Mean change in insulin concentration in healthy white human plasma with CYP2C8*1/*3 genotype at 2 mg, po up to 6 hrs; settings: in vivo; summary of the method: as §4
Homo sapiens [21] = assay: Mean change in blood glucose concentration in healthy white human plasma SLCO1B1 521TT/CYP2C8*1/*1 combined genotype at 2 mg, po; settings: in vivo; summary of the method: as §3
Homo sapiens [22] = assay: Mean change in blood glucose concentration in healthy white human plasma SLCO1B1 521CC/CYP2C8*3/*3 combined genotype at 2 mg, po; settings: in vivo; summary of the method: as §5
[23] = Oral clearance in healthy white human with CYP2C8*1/*1 genotype at 2 mg, po; settings: in vivo
Summary of the method: (§6)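 Repaglinide was assayed by LC-MS/MS with diclofenac internal standard (LLOQ 0.098 µg/L). Noncompartmental analysis gave AUC by linear/log-linear trapezoidal rule extrapolated to infinity. Weight-adjusted oral clearance = dose/(AUC × body weight).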

[24] = AUC (0 to infinity) in healthy white human with CYP2C8*1/*1 genotype at 2 mg, po; set-up: dose 2 mg, time infinity, route oral; settings: plasma; summary of the method: as §2
Homo sapiens [25] = assay: Maximal change in insulin concentration in healthy white human plasma with CYP2C8*1/*3 genotype at 2 mg, po up to 6 hrs; settings: in vivo; summary of the method: as §1
[26] = AUC (0 to infinity) in healthy white human with SLCO1B1 521TC/CYP2C8*3/*3 combined genotype at 2 mg, po; set-up: dose 2 mg, route oral, time infinity; settings: plasma; summary of the method: as §2
[27] = Oral clearance in healthy white human with CYP2C8*1/*3 genotype at 2 mg, po; settings: in vivo; summary of the method: as §6
Homo sapiens [28] = assay: Maximal change in insulin concentration in healthy white human plasma with CYP2C8*3/*3 genotype at 2 mg, po up to 6 hrs; settings: in vivo; summary of the method: as §1
[29] = Tmax in healthy white human with CYP2C8*1/*1 genotype at 2 mg, po; settings: in vivo
[30] = Cmax in healthy white human with SLCO1B1 521TC/CYP2C8*1/*3 combined genotype at 2 mg, po; set-up: dose 2 mg, route oral; settings: in vivo; summary of the method: as §2
Homo sapiens [31] = species on record: Homo sapiens; assay: Maximal change in blood glucose concentration in healthy human plasma with SLCO1B1 521TC genotype at 0.5 mg
Homo sapiens [32] = assay: Maximal change in insulin concentration in healthy white human plasma at 2 mg, po up to 6 hrs; settings: in vivo; summary of the method: as §1
[33] = AUC (0 to infinity) in healthy white human with SLCO1B1 521TC/CYP2C8*1/*3 combined genotype at 2 mg, po; set-up: dose 2 mg, time infinity, route oral; settings: plasma; summary of the method: as §2
[34] = Tmax in healthy white human at 2 mg, po; settings: in vivo

## CCOc1cc(CC(=O)N[C@@H](CC(C)C)c2ccccc2N2CCCCC2)ccc1C(=O)O [REPAGLINIDE]
Homo sapiens [1]
  Activity: 23.9 mU/L
[2]
  AUC(0-inf): 117 ng·h/mL
[3]
  half-life: 72 min
[4]
  Cmax: 15.3 ng/mL
[5]
  AUC(0-inf): 18.2 ng·h/mL
[6]
  AUC(0-inf): 95.8 ng·h/mL
Homo sapiens [7]
  Activity: -0.2 mM
Homo sapiens [8]
  Activity: 1.9 mM
Homo sapiens [9]
  Activity: 2.6 mU/L
[10]
  AUC(0-inf): 97.4 ng·h/mL
[11]
  Cmax: 36.6 ng/mL
[12]
  AUC(0-inf): 97.2 ng·h/mL
[13]
  Cmax: 60.3 ng/mL
Homo sapiens [14]
  Activity: -1.69 mM
Homo sapiens [15]
  Activity: 5.5 mU/L
Homo sapiens [16]
  Activity: 6.1 mU/l
Homo sapiens [17]
  Activity: 5.6 mU/l
Homo sapiens [18]
  Activity: -0.5 mM
Homo sapiens [19]
  Activity: 1 mU/l
Homo sapiens [20]
  Activity: 5.2 mU/L
Homo sapiens [21]
  Activity: -0.4 mM
Homo sapiens [22]
  Activity: -0.8 mM
[23]
  CL/F: 7.5 mL/min/kg
[24]
  AUC(0-inf): 106 ng·h/mL
Homo sapiens [25]
  Activity: 17.3 mU/L
[26]
  AUC(0-inf): 23.4 ng·h/mL
[27]
  CL/F: 7.67 mL/min/kg
Homo sapiens [28]
  Activity: 8.3 mU/L
[29]
  Tmax: 48 min
[30]
  Cmax: 45 ng/mL
Homo sapiens [31]
  Activity: 1.9 mM
Homo sapiens [32]
  Activity: 18.8 mU/L
[33]
  AUC(0-inf): 77.2 ng·h/mL
[34]
  Tmax: 48 min
